According to article PMC8364871 (Clinical cancer research : an official journal of the …, 2021):

Experiments:
SOX11-DNA interaction = molecular target: T1, SOX11-DNA interaction (Homo sapiens, UniProt P35716); experiment: Fluorescence anisotropy; format: biochemical; settings: 20 μM of compound
T1 sequence (P35716 49-117 limits assumed): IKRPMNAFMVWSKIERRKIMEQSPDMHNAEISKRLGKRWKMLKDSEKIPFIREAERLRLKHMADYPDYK
Outline: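 Fluorescence anisotropy read at fluorescein excitation/emission wavelengths to follow SOX11–DNA binding in the presence of test compound. Unlabeled DNA served as the competitive positive control. Read-out: percent inhibition of DNA binding.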

MCL cell lines = experiment: Activity in MCL cell lines; format: cell-based, human
[1] = tested on: pBTK in JeKo-1, Z-138, Mino and JVM-2; experiment: PhosphoFlow pBTK-Y223, all four MCL cell lines; format: cell-based, human; settings: 24 hours; 1 μM and 10 μM Ibrutinib (Figure 5B)
MCL patients = settings: cited from earlier work; for duration of response: MCL patients
[2] = tested on: DNA (topoisomerase I relaxation of supercoiled plasmid DNA); experiment: Topoisomerase-based DNA unwinding assay; format: biochemical; settings: 20 μM
SOX11 DBD = settings: cited from earlier work
(His)6-SOX11-DBD = molecular target: T2, (His)6-SOX11-DBD (Homo sapiens, UniProt P35716); experiment: Surface plasmon resonance binding to immobilized SOX11-DBD; settings: 25 °C
T2 sequence (P35716 49-117 limits assumed): T1 sequence (P35716 49-117 limits assumed)

Cc1cc2nc3c(=O)[nH]c(=O)nc-3n(C[C@H](O)[C@H](O)[C@H](O)COP(=O)(O)OP(=O)(O)OC[C@H]3O[C@@H](n4cnc5c(N)ncnc54)[C@H](O)[C@@H]3O)c2cc1C [Flavitan]
inhibition of DNA binding (SOX11-DNA interaction): > 50% | activity in MCL cell lines (MCL cell lines): inactivity in MCL cell lines

C=CC(=O)N1CCC[C@@H](n2nc(-c3ccc(Oc4ccccc4)cc3)c3c(N)ncnc32)C1 [Ibrutinib]
pBTK level in all four cell lines [1]: reduced pBTK level in all four cell lines | duration of response (MCL patients): 17.5 months | overall response rate (MCL patients; relapsed MCL patients): 60% | direct DNA binding / interference with DNA unwinding activity of topoisomerase I [2]: do not directly bind DNA

O=C(O)c1c(O)cccc1CCc1ccc2ccccc2c1 [Sm4]
concentration inhibiting SOX11 DBD (SOX11 DBD): sub-millimolar concentrations | binding affinity to SOX11-DBD (SPR) ((His)6-SOX11-DBD): displayed expected affinities

CC1(C)CCC(CN2CCN(c3ccc(C(=O)NS(=O)(=O)c4ccc(NCC5CCOCC5)c([N+](=O)[O-])c4)c(Oc4cnc5[nH]ccc5c4)c3)CC2)=C(c2ccc(Cl)cc2)C1 [Venetoclax]
duration of response (MCL patients): 14 months
